Source: publication PMC3797290 (Experimental and Therapeutic Medicine, 2013)

How the values were obtained:
P. aeruginosa 8–97 = experiment: Interaction study, checkerboard titration; format: cell-based, Pseudomonas aeruginosa; conditions: antibiotic in combination with RNL (ranalexin)
E. coli 31–97 = experiment: Interaction study, checkerboard titration; format: cell-based, Escherichia coli
E. coli 7–98 = experiment: Interaction study, checkerboard titration; format: cell-based, Escherichia coli
E. coli ATCC 25922 = experiment: Interaction study, checkerboard titration; format: cell-based, Escherichia coli; conditions: antibiotic in combination with RNL (ranalexin)
MS S. aureus 56–96 = experiment: Interaction study, checkerboard titration; format: cell-based, Staphylococcus aureus; conditions: antibiotic in combination with RNL (ranalexin)
MS S. aureus 15–99 = experiment: Interaction study, checkerboard titration; format: cell-based, Staphylococcus aureus; conditions: antibiotic in combination with RNL (ranalexin)
Method in brief: (§1)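 Checkerboard titration of peptide plus clinical antibiotic against representative clinical MS S. aureus isolates in polypropylene microtiter plates. […] Mueller-Hinton broth, inoculum 5×10^5 cfu/ml, 18 h at 35°C in air. MIC is the lowest concentration inhibiting visible growth. FIC index = A/MICA + B/MICB; synergy ≤0.5.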

P. aeruginosa = conditions: at 2 mg/l, in vitro, cited from earlier work; for effect on P. aeruginosa at 48 h: incubation continued for 48 h
MS S. aureus 14–99 = experiment: Interaction study, checkerboard titration; format: cell-based, Staphylococcus aureus; conditions: antibiotic in combination with RNL (ranalexin)
Method in brief: as §1

MS S. aureus 21–99 = experiment: Interaction study, checkerboard titration; format: cell-based, Staphylococcus aureus; conditions: antibiotic in combination with RNL (ranalexin)
[1] = antibiotic in combination with MG II (magainin II)
[2] = antibiotic in combination with RNL (ranalexin)

Row | Molecule | FIC index (P. aeruginosa 8–97) | FIC index (E. coli 31–97; [1]) | FIC index (E. coli 7–98; [1]) | FIC index (E. coli ATCC 25922) | FIC index (MS S. aureus 56–96) | FIC index (MS S. aureus 15–99) | effect on P. aeruginosa cell growth at 24 h (P. aeruginosa) | effect on P. aeruginosa at 48 h (P. aeruginosa) | FIC index (MS S. aureus 14–99) | FIC index (E. coli 31–97; [2]) | FIC index (E. coli 7–98; [2]) | FIC index (MS S. aureus 21–99)
1 | CC(C)(O/N=C(\C(=O)N[C@@H]1C(=O)N2C(C(=O)[O-])=C(C[n+]3ccccc3)CS[C@H]12)c1csc(N)n1)C(=O)O [CAZ, ceftazidime] | 1.500 | 0.187 | 0.312 |  |  |  |  |  |  |  |  | 
2 | CC[C@H]1OC(=O)[C@H](C)[C@@H](O[C@H]2C[C@@](C)(OC)[C@@H](O)[C@H](C)O2)[C@H](C)[C@@H](O[C@@H]2O[C@H](C)C[C@H](N(C)C)[C@H]2O)[C@](C)(OC)C[C@@H](C)C(=O)[C@H](C)[C@@H](O)[C@]1(C)O [CLR, clarithromycin] | 0.375 | 1.500 | 1.500 | 0.375 | 0.312 | 0.187 | no effect on cell growth | bactericidal | 0.250 | 0.312 | 0.312 | 0.250
3 | CO/N=C(\C(=O)N[C@@H]1C(=O)N2C(C(=O)O)=C(CSc3nc(=O)c(=O)[nH]n3C)CS[C@H]12)c1csc(N)n1 [CRO, ceftriaxone] | 0.750 | 0.312 | 0.250 | 1.000 | 1.500 | 1.250 |  |  | 1.000 | 1.250 | 1.250 | 1.500
4 | C[C@H]1c2cccc(O)c2C(=O)C2=C(O)[C@]3(O)C(=O)C(C(N)=O)=C(O)[C@@H](N(C)C)[C@@H]3[C@@H](O)[C@@H]21 [D, doxycycline] | 0.312 | 1.250 | 2.000 | 0.312 | 0.312 | 0.250 |  |  | 0.312 | 0.375 | 0.312 | 0.187
5 | C[C@@H](O)[C@H]1C(=O)N2C(C(=O)O)=C(S[C@@H]3CN[C@H](C(=O)N(C)C)C3)[C@H](C)[C@H]12 [MEM, meropenem] | 1.000 | 0.375 | 0.375 | 0.750 | 1.250 | 1.500 |  |  | 1.250 | 1.000 | 1.500 | 1.500
6 | CCN1CCN(C(=O)N[C@@H](C(=O)N[C@@H]2C(=O)N3[C@@H]2SC(C)(C)[C@@H]3C(=O)O)c2ccccc2)C(=O)C1=O [PIP, piperacillin] | 1.000 | 0.312 | 0.250 | 0.750 |  |  |  |  |  | 1.250 | 1.000 | 
7 | CC[C@H]1OC(=O)[C@H](C)[C@@H](O[C@H]2C[C@@](C)(OC)[C@@H](O)[C@H](C)O2)[C@H](C)[C@@H](O[C@@H]2O[C@H](C)C[C@H](N(C)C)[C@H]2O)[C@](C)(O)C[C@@H](C)C(=O)[C@H](C)[C@@H](O)[C@]1(C)O [erythromycin] |  |  |  |  |  |  | no effect on cell growth | bactericidal |  |  |  | 
8 | amoxicillin-clavulanate [AMC] | 1.000 | 0.312 | 0.187 | 1.500 |  | 1.500 |  |  | 1.000 |  | 1.000 | 
9 | polymyxin E [POL-E] | 0.250 | 1.500 |  | 0.187 |  |  |  |  |  | 0.250 | 0.312 | 
